# Reference: ChEMBL document CHEMBL2146443, “Cytotoxicity and DNA binding property of phenanthrene imidazole with polyglycol side chains” (Bioorg Med Chem Lett, 2012)
# The source made the active and inactive calls. The rule behind the calls is not given here.
# Experiments:
# BGC-823 = assay: Antiproliferative activity against human BGC823 cells by MTT assay; assay type: functional, cell-based
# HL-60 = assay: Antiproliferative activity against human HL60 cells by MTT assay; assay type: functional, cell-based
# Bel-7402 = assay: Antiproliferative activity against human Bel7402 cells by MTT assay; assay type: functional, cell-based
# KB = assay: Antiproliferative activity against human KB cells by MTT assay; assay type: functional, cell-based
# [1] = Solubility in phosphate buffer at pH 7.5; assay type: physicochemical
# Nucleic Acid [2] = assay: Binding affinity to calf thymus DNA at 4 x 10^-5 M at pH 7.5 by UV-Vis spectrophotometry; assay type: nucleic-acid assay; conditions: Bos taurus
# Method in brief: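 UV–vis titration: compound at 4.0 × 10^-5 M with Ct-DNA added (0–400 μM) in 1 mM phosphate buffer pH 7.5, 20 mM NaCl, 5% DMSO (v/v), 25 °C. Absorbance read over 300–400 nm to avoid DNA interference; binding constants fitted at maximum absorption band.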
# Nucleic Acid [3] = assay: Binding affinity to calf thymus DNA at 2 x 10^-5 M at pH 7.5 by circular dichroism; assay type: nucleic-acid assay; conditions: Bos taurus
# Method in brief: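 Circular dichroism of Ct-DNA (6.0 × 10^-5 M) alone and with compound (2.0 × 10^-5 M), in 10 mM phosphate buffer pH 7.5 with 20 mM NaCl and 5% DMSO, 25 °C.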
# Nucleic Acid [4] = assay: Binding affinity to calf thymus DNA assessed as change in melting temperature at 5 x 10^-6 M at pH 7.5 relative to control; assay type: nucleic-acid assay; conditions: Bos taurus
# Nucleic Acid [5] = assay: Binding affinity to calf thymus DNA at 4 x 10^-5 M at pH 7.5 by fluorescence spectrophotometry; assay type: nucleic-acid assay; conditions: Bos taurus
# Method in brief: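 Emission quenching: compound at 4.0 × 10^-5 M, excitation 320 nm, 5.0 nm slits, titrated with Ct-DNA 0–400 μM in 1 mM phosphate buffer pH 7.5, 20 mM NaCl, 5% DMSO, 25 °C. F/F0 plotted against DNA concentration; Stern-Volmer constants derived.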
compound,measurement,setting,value
OCCOc1ccc(-c2nc3c4ccccc4c4ccccc4c3[nH]2)cc1,IC50,BGC-823,6.36 µM
same,IC50,HL-60,11.3 µM
same,IC50,Bel-7402,4.65 µM
same,IC50,KB,7.03 µM
same,solubility,[1],Insoluble
Cn1c(-c2ccc(OCCO)cc2)[n+](C)c2c3ccccc3c3ccccc3c21,K,Nucleic Acid [2],1.68 ×10⁶ /M
same,IC50,BGC-823,10.7 µM
same,Activity,Nucleic Acid [3],Active
same,IC50,HL-60,24.8 µM
same,IC50,Bel-7402,14.1 µM
same,ΔTm,Nucleic Acid [4],4.8 °C
same,Activity,Nucleic Acid [5],Active
same,IC50,KB,14.5 µM
Cn1c(-c2ccc(OCCOCCOCCO)cc2)[n+](C)c2c3ccccc3c3ccccc3c21,K,Nucleic Acid [2],0.709 ×10⁶ /M
same,IC50,BGC-823,7.01 µM
same,Activity,Nucleic Acid [3],Active
same,IC50,HL-60,15.6 µM
same,IC50,Bel-7402,10.6 µM
same,ΔTm,Nucleic Acid [4],4 °C
same,Activity,Nucleic Acid [5],Active
same,IC50,KB,9.12 µM
OCCOCCOc1ccc(-c2nc3c4ccccc4c4ccccc4c3[nH]2)cc1,IC50,BGC-823,22.5 µM
same,IC50,HL-60,8.14 µM
same,IC50,Bel-7402,18.1 µM
same,IC50,KB,30.7 µM
same,solubility,[1],Insoluble
Cn1c(-c2ccc(OCCOCCO)cc2)[n+](C)c2c3ccccc3c3ccccc3c21,K,Nucleic Acid [2],1.51 ×10⁶ /M
same,IC50,BGC-823,9.35 µM
same,Activity,Nucleic Acid [3],Active
same,IC50,HL-60,12.1 µM
same,IC50,Bel-7402,10.7 µM
same,ΔTm,Nucleic Acid [4],4.2 °C
same,Activity,Nucleic Acid [5],Active
same,IC50,KB,11 µM
OCCOCCOCCOc1ccc(-c2nc3c4ccccc4c4ccccc4c3[nH]2)cc1,IC50,BGC-823,24.2 µM
same,IC50,HL-60,11.9 µM
same,IC50,Bel-7402,27.9 µM
same,IC50,KB,44.6 µM
same,solubility,[1],Insoluble
